Converted amounts (≈) assume the structure as drawn. The source made the active and inactive calls. No cut-off for these calls is given here. Square brackets hold non-standard residues; d marks the D form. Peptide text beside a SMILES is read from it. Orn = NCCC[C@H](N)C(=O)O; 2Abz = Nc1ccccc1C(=O)O
Experiments:
Pseudomonas aeruginosa [1] = test: Antibacterial activity against Pseudomonas aeruginosa assessed as induction of total membrane lysis at 4 times MIC after 1 hr by uranyl acetate/lead citrate staining-based transmission electron microscopic method; type: functional
Summary of the method: (§1)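 Overnight cultures in non-cation-adjusted MHB were diluted to OD 0.4. 1 mL aliquots were incubated 1 h at 37 °C with compound at 4 x MIC or without compound (control). Cells were washed in Tris buffer (pH 7.4) and fixed in 4% glutaraldehyde for 2 h at room temperature. They were post-fixed in 1% osmium tetroxide, ethanol/acetone dehydrated, epoxy embedded (60 °C, 48 h), ultrathin sectioned and imaged by TEM.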

Staphylococcus aureus [2] = test: Antibacterial activity against Staphylococcus aureus after 18 hrs; type: functional
Summary of the method: (§2)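 Broth microdilution in non-cation-adjusted MHB. Overnight 37 °C cultures adjusted to OD 0.1, then diluted 1:100. Two-fold compound dilutions were prepared in the plate before inoculation, with growth and sterility controls. Plates were incubated 18 h at 37 °C and read at OD600. MIC was the lowest concentration with no growth, from three concordant experiments each with three internal replicates.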

Candida albicans [3] = test: Antifungal activity against Candida albicans after 48 hrs in presence of 0.39 uM amphotericin B; type: functional
Summary of the method: (§3)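 C. albicans in RPMI (OD 0.1, diluted 1:100) was tested by two-fold compound dilution with 48 h incubation. The medium was supplemented with amphotericin B at 0.78 or 1.56 µM, giving a final 0.39 or 0.78 µM per well. MIC was read visually as no colony growth, from three concordant experiments each with three internal replicates.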

Pseudomonas aeruginosa [4] = test: Antibacterial activity against Pseudomonas aeruginosa assessed as induction of cell blebbing at 4 times MIC after 1 hr by uranyl acetate/lead citrate staining-based transmission electron microscopic method; type: functional; summary of the method: as §1
Candida albicans [5] = test: Antifungal activity against Candida albicans after 48 hrs in presence of 0.78 uM amphotericin B; type: functional; summary of the method: as §3
Escherichia coli = test: Antibacterial activity against Escherichia coli after 18 hrs; type: functional; summary of the method: as §2
Staphylococcus aureus [6] = test: Antibacterial activity against Staphylococcus aureus assessed as induction of cell membrane rupture at 4 times MIC after 1 hr by uranyl acetate/lead citrate staining-based transmission electron microscopic method; type: functional; summary of the method: as §1
Candida albicans [7] = test: Antifungal activity against Candida albicans after 48 hrs; type: functional
Summary of the method: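 A single C. albicans colony was taken into RPMI, adjusted to OD 0.1 and diluted 1:100. Two-fold compound dilutions were set up as for the bacterial microdilution and incubated 48 h. MIC was scored visually from colonies on the well bottoms as the lowest concentration with no growth, from three concordant experiments each with three internal replicates.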

Staphylococcus aureus [8] = test: Antibacterial activity against Staphylococcus aureus assessed as induction of cell wall rupture at 4 times MIC after 1 hr by uranyl acetate/lead citrate staining-based transmission electron microscopic method; type: functional; summary of the method: as §1
Pseudomonas aeruginosa [9] = test: Antibacterial activity against Pseudomonas aeruginosa after 18 hrs; type: functional; summary of the method: as §2
Staphylococcus aureus [10] = test: Antibacterial activity against Staphylococcus aureus assessed as decrease in intracellular density at 4 times MIC after 1 hr by uranyl acetate/lead citrate staining-based transmission electron microscopic method; type: functional, cell-based; summary of the method: as §1
[11] = Solubility of the compound in water; type: physicochemical; conditions: buffer
Pseudomonas aeruginosa [12] = test: Antibacterial activity against Pseudomonas aeruginosa assessed as induction of cell membrane rupture at 4 times MIC after 1 hr by uranyl acetate/lead citrate staining-based transmission electron microscopic method; type: functional; summary of the method: as §1

Row | MIC (Staphylococcus aureus [2]) | MIC (Candida albicans [3]) | MIC (Candida albicans [5]) | MIC (Escherichia coli) | MIC (Candida albicans [7]) | MIC (Pseudomonas aeruginosa [9]) | solubility [11] | Compound | Activity (Pseudomonas aeruginosa [1]) | Activity (Pseudomonas aeruginosa [4]) | Activity (Staphylococcus aureus [6]) | Activity (Staphylococcus aureus [8]) | Activity (Staphylococcus aureus [10]) | Activity (Pseudomonas aeruginosa [12])
1 | 1.56 µM (≈ 2.02 µg/mL) | 0.78 µM | 0.39 µM | 12.5 µM (≈ 16.2 µg/mL) | 12.5 µM (≈ 16.2 µg/mL) | 25 µM (≈ 32.3 µg/mL) | – | CC(C)C[C@@H]1NC(=O)[C@H](CCCN)NC(=O)[C@H](C(C)C)NC(=O)[C@H](Cc2ccc(O)cc2)NC(=O)[C@H](CCCCN)NC(=O)[C@H](CC(N)=O)NC(=O)[C@@H](Cc2ccccc2)NC(=O)[C@H](Cc2ccccc2)NC(=O)c2ccccc2NC(=O)[C@@H](Cc2ccccc2)NC1=O (cyclo([2Abz]F[dF]NKYV[Orn]L[dF])) | Active | Active | Active | Active | Active | –
2 | 6.25 µM (≈ 8.08 µg/mL) | – | – | 50 µM (≈ 64.6 µg/mL) | – | 100 µM (≈ 129 µg/mL) | Insoluble | CC(C)C[C@@H]1NC(=O)[C@H](CCCN)NC(=O)[C@H](C(C)C)NC(=O)[C@H](Cc2ccc(O)cc2)NC(=O)[C@H](CCC(N)=O)NC(=O)[C@H](CC(N)=O)NC(=O)[C@@H](Cc2ccccc2)NC(=O)[C@H](Cc2ccccc2)NC(=O)c2ccccc2NC(=O)[C@@H](Cc2ccccc2)NC1=O (cyclo([2Abz]F[dF]NQYV[Orn]L[dF])) | – | – | – | – | – | –
3 | – | – | – | – | 1.56 µM (≈ 1.44 µg/mL) | – | – | C[C@@H]1[C@H](O)[C@@H](C)/C=C/C=C/C=C/C=C/C=C/C=C/C=C/[C@H](O[C@@H]2O[C@H](C)[C@@H](O)[C@H](N)[C@@H]2O)C[C@@H]2O[C@](O)(C[C@@H](O)C[C@@H](O)[C@H](O)CC[C@@H](O)C[C@@H](O)CC(=O)O[C@H]1C)C[C@H](O)[C@H]2C(=O)O [AMPHOTERICIN B] | – | – | – | – | – | –
4 | 1.56 µM (≈ 1.98 µg/mL) | 0.78 µM | 0.39 µM | 25 µM (≈ 31.8 µg/mL) | 3.12 µM (≈ 3.97 µg/mL) | 100 µM (≈ 127 µg/mL) | – | CC(C)C[C@@H]1NC(=O)[C@H](CCCN)NC(=O)[C@H](C(C)C)NC(=O)[C@H](Cc2ccc(O)cc2)NC(=O)[C@H](CCC(N)=O)NC(=O)[C@H](CC(N)=O)NC(=O)[C@@H](Cc2ccccc2)NC(=O)[C@H](Cc2ccccc2)NC(=O)[C@@H]2CCCN2C(=O)[C@@H](Cc2ccccc2)NC1=O [TYROCIDINE A] (cyclo(F[dF]NQYV[Orn]L[dF]P)) | – | – | Active | Active | Active | inactive
